CXCR6 block = CXCR6 receptor inhibitors, primary screen, cell-based, beta-arrestin, luminescence, CHO-K1 PathHunter, 1536-well | C-X-C chemokine receptor type 6 (Homo sapiens), O00574 | inhibition, % at 20 µM | 360,000 compounds, 0.36% hits | AID 602244, 2012; in the data active = inhibition above about 34%, passing the limit was not always enough;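 note: antagonist mode with CXCL16 agonist at 10 nM final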
Target sequence (O00574 whole entry, looked up): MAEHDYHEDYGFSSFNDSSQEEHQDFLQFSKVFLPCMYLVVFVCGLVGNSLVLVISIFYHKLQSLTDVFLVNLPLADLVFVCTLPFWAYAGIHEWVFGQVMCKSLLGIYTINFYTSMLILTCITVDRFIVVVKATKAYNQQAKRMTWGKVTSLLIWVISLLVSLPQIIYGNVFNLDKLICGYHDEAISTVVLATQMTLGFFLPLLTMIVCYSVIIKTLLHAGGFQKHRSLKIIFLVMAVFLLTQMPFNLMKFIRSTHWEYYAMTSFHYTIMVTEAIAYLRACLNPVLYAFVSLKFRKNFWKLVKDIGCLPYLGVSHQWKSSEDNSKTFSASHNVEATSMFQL
CCR6 antagonist = CCR6 receptor antagonists, primary screen, cell-based, CHO-K1, luminescence, beta-arrestin, uHTS; C-C chemokine receptor type 6 (Homo sapiens), P51684; CHO-K1 CCR6 PathHunter beta-arrestin, CCL20-stimulated; inhibition, % at 20 µM; 340,000 compounds, 0.49% hits; AID 493098, 2011;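 active = compounds whose inhibition of the agonist-driven luminescence signal at 20 µM reaches about 50%, limit read from the data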;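 note: cells stimulated with CCL20 at 14 nM final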
GAA850 FXN act = FXN promoter activators, primary screen, cell-based, luciferase luminescence, HEK293 lucGAA850. HEK293 lucGAA850 FXN promoter luciferase reporter, 24 h; percent of 10 µM SAHA response. activation, % at 6 µM. 360,000 compounds, 0.56% hits. AID 540364, 2011;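 active = activation above the average of all compounds screened plus 3 SD, cutoff fixed separately per campaign, cut at about 7.5% in these data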
APJ ag = agonists of human apelin receptor APJ, primary screen, CHO-K1 cells, PathHunter beta-arrestin, luminescence; 0% DMSO wells, 100% apelin; activation, % at 20 µM; 330,000 compounds, 0.11% hits;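 active = activation more than six SD over the plate average, tested at 20 µM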
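Material: engineered CHO-K1 APJ arrestin reporter cells; amount: 1000 CHO-K1 reporter cells seeded per well; incubation: compound stimulation 90 min at 25 °C, detection 60 min; signal: luminescent beta-gal fragment complementation, chemiluminescent substrate; read-out basis: APJ agonist activity; controls: DMSO-only wells as negative, 10 nM Apelin-13 as positive control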
APJ antag = antagonists of human apelin receptor APJ, primary screen, CHO-K1 cells, beta-arrestin complementation, luminescence. P35414. AID 2521, 2010. inhibition, % at 20 µM. 330,000 compounds, 0.32% hits;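 active = inhibition above about 40% at 20 µM, limit read from the data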;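 note: cells challenged with 10 nM apelin-13 agonist together with compound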
EBI2 antag = EBI2 receptor antagonists, beta-arrestin recruitment, primary screen, cell-based, luminescence, 7a,25-OHC stimulation, uHTS | G-protein coupled receptor 183 (Homo sapiens), P32249 | inhibition, % at 5 µM | 360,000 compounds, 0.81% hits | 7a,25-OHC stimulated; in the data active = inhibition above about 38%;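 note: enzyme fragment complementation signal reports receptor beta-arrestin coupling in cells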
Target sequence (P32249 whole entry, looked up, the tested form may be a part): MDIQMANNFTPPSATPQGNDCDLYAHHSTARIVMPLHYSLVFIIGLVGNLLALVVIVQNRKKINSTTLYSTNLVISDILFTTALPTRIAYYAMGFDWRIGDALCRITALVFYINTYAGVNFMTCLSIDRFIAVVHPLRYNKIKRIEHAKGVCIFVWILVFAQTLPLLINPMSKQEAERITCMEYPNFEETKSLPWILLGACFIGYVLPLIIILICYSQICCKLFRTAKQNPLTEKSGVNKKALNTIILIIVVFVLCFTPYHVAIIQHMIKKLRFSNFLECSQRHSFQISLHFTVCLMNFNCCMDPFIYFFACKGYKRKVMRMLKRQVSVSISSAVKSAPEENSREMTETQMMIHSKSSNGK
GAA30 FXN cntr = GAA30 FXN promoter activators, confirmation, counter-screen for GAA850 frataxin promoter activator project, cell-based, luminescence, HEK293, lucGAA30, triplicate; shares compounds with GAA850 FXN act; HEK293 lucGAA30 FXN promoter luciferase, 24 h; DMSO = 0%, 5 µM ipriflavone = 100%; activation, % at 6 µM; 1,900 compounds, 66% hits;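 active = mean activation above the mean of solvent-only control wells plus 3 SD, cut at about 22% in these data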;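 note: counterscreen of GAA850 promoter hits where activity marks nonselective or luminescence artifacts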
FXN GAA850 conf = FXN GAA850 promoter activators in reporter cells, confirmation, cell-based, luminescence, HEK293 lucGAA850, triplicate. shares compounds with GAA850 FXN act. activation, % at 6 µM. HEK293 lucGAA850 FXN promoter luciferase reporter, 24 h; 100% = activation by SAHA. AID 588351, 2011. 1,900 compounds, 86% hits;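 active = mean activation above a set limit taken from the primary screen, cut at about 8% in these data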
Of the large screens only hits and unclear results are named; the others gave an inactive call (follow-up assays come after a bar, where shown); ! = a repeat was not active. The list is not random: actives were taken first. Their share in the collection is about 2%.

CCc1nc2ccc(C(=O)Nc3cccc(OC)c3)cn2c1N(CC)CCOC	none (no result: CCR6 antagonist, APJ ag, APJ antag)
Nc1c2ccccc2nc2ccccc12	GAA850 FXN act 13! | GAA30 FXN cntr inactive | FXN GAA850 conf 94
CC(=Nc1ccc(Br)cc1)c1sc2ccccc2c1O	GAA850 FXN act 7.9 | GAA30 FXN cntr 116.0 | FXN GAA850 conf 36.2
CCOC(=O)c1cnc2cc3c(cn2c1=O)CCCC3	GAA850 FXN act 8.2 | GAA30 FXN cntr 98 | FXN GAA850 conf 34
CC(C)OCCCNC(=O)CN1C(=O)CC(C)(C)S(=O)(=O)c2ccccc21	none
CN1/C(=C\C(=O)c2cccnc2)C(C)(C)c2ccccc21	none
c1ccc2c(-c3[nH]ncc3CNCCCn3ncc4ccccc43)cccc2c1	none
Cc1ccc(/C=C/C(=O)N2CCN(S(=O)(=O)c3ccc(C)c(C)c3)CC2)o1	GAA850 FXN act 7.6 | GAA30 FXN cntr inactive | FXN GAA850 conf inactive
Cc1nn2cc(-c3ccc(Cl)cc3)cnc2c1Cl	GAA850 FXN act 7.7 | GAA30 FXN cntr 119 | FXN GAA850 conf 37
Cn1c(=O)c2c(nc(SCCN3CCOCC3)n2Cc2ccc(F)cc2)n(C)c1=O	GAA850 FXN act 9.0 | GAA30 FXN cntr 98.8 | FXN GAA850 conf 36.0
O=C(C(Cc1ccccc1)NS(=O)(=O)c1cccc2cccnc12)N1CCc2ccccc21 (centres undefined)	GAA850 FXN act 13 | GAA30 FXN cntr 24 | FXN GAA850 conf 9.1
Nc1c(Cl)cc2c(c1Br)Cc1ccccc1-2	none (no result: APJ ag, APJ antag)
S=C1NC(c2ccccc2)=CC(c2ccccc2)N1 (centres undefined)	none
O=[N+]([O-])c1cc(S(=O)(=O)C(F)(F)F)ccc1Sc1nc2ccccc2s1	GAA850 FXN act 13 | GAA30 FXN cntr inactive | FXN GAA850 conf 38
C=CCOc1ccc2nc(NC(=O)OC)[nH]c2c1	GAA850 FXN act 7.7 | GAA30 FXN cntr inactive | FXN GAA850 conf 41
O=C1Nc2ccccc2Nc2ccc([N+](=O)[O-])cc21	GAA850 FXN act 8.3 | GAA30 FXN cntr 115 | FXN GAA850 conf 35
CC(Oc1ccc2c(-c3ccccc3)cc(=O)oc2c1)C(=O)NCCCn1ccnc1 (centres undefined)	GAA850 FXN act 8.7 | GAA30 FXN cntr inactive | FXN GAA850 conf inactive
CCc1ccc(C(=O)COC(=O)CNC(=O)Cc2ccccc2)cc1	none
CSc1nc(N)nc(SC2C=CCCC2)c1C#N (centres undefined)	GAA850 FXN act 13 | GAA30 FXN cntr 41 | FXN GAA850 conf 22
CCOC(=O)c1ccc2[nH]c3c(c2c1)CCCCC3=O	GAA850 FXN act 8.1 | GAA30 FXN cntr 64.9 | FXN GAA850 conf 25.1
CCc1ccc2oc(-c3cc(N)cc(C)c3O)nc2c1	GAA850 FXN act 7.7 | GAA30 FXN cntr 81 | FXN GAA850 conf 40
Cc1cccc(NC(=O)NNC(=O)CCc2ccccc2)c1	none
O=C1c2ccccc2C2N1CCCN2C(=O)c1sc2ccccc2c1Cl (centres undefined)	none (no result: CCR6 antagonist, APJ ag, APJ antag)
CCOC(=O)N1CCN(C(=O)COc2ccccc2Cl)CC1	none
CC/C(=N/N=C(/CC)c1ccc(O)cc1)c1ccc(O)cc1	none
COc1ccccc1NC(=O)CN1CCC(n2c(C)nc3cc(F)ccc32)CC1	GAA850 FXN act 9.1 | GAA30 FXN cntr inactive | FXN GAA850 conf 7.8
COc1cc(/C=C(\C#N)C(=O)NCc2ccccc2)ccc1OCc1ccc(C(=O)O)cc1	none
C=CCn1c(SCC(N)=O)nc2scc(-c3ccc(C)o3)c2c1=O	GAA850 FXN act 8.2 | GAA30 FXN cntr 128 | FXN GAA850 conf 43
C[C@H](CO)N1C[C@H](C)[C@H](CN(C)C(=O)c2ccccc2)OCc2ccccc2-c2c(n(C)c3ccccc23)C1=O	GAA850 FXN act 8.5 (no result: CCR6 antagonist, APJ ag, APJ antag) | GAA30 FXN cntr inactive | FXN GAA850 conf inactive
C=C(c1ccc2nc(NC(=O)OC)[nH]c2c1)c1cccs1	none (no result: APJ ag, APJ antag)
O=C1/C(=C/c2ccccc2)CCc2ccc(Cl)nc21	none (no result: APJ ag, APJ antag)
CCCN1CCN(C(c2cc3cc(OCC)ccc3[nH]c2=O)c2nnnn2C2CCCCC2)CC1 (centres undefined)	GAA850 FXN act 10.7 | GAA30 FXN cntr inactive | FXN GAA850 conf 7.9
S=c1[nH]nc(-c2ccco2)n1/N=C/C(Cl)=C/c1ccccc1	GAA850 FXN act 8.0 | GAA30 FXN cntr 78 | FXN GAA850 conf 32
COc1ccc(Cn2c(=O)c3[nH]cnc3n(-c3ccccc3C)c2=O)cc1	none
Cc1ccc(NC(=S)NNC(=S)Nc2ccc(C)cc2)cc1	none (no result: APJ ag, APJ antag)
COC(=O)c1ccccc1-c1ccc(/C=N/NC(=O)c2cc3ccccc3o2)o1	none
CC(=O)Cn1nnc2sc3c(c2c1=O)CCC(C(C)(C)C)C3 (centres undefined)	GAA850 FXN act 8.2 | GAA30 FXN cntr 119 | FXN GAA850 conf 45
CCOC(=O)c1c(C)nc(-c2ccccc2)nc1N	GAA850 FXN act 8.0 | GAA30 FXN cntr 131 | FXN GAA850 conf 39
CC(=O)Nc1ccc(C=NNc2ccc([N+](=O)[O-])cc2S(=O)(=O)Nc2ccccc2C(=O)O)cc1	none
Cn1cnc2c1c(=O)n(Cc1cccc(Cl)c1)c(=O)n2C	none
CCCCNc1nc(N)nc(-c2cc(Cl)ccc2O)n1	GAA850 FXN act 14.0 | GAA30 FXN cntr 132.8 | FXN GAA850 conf 73.0
CSc1ncccc1C(=O)Nc1cccc(S(=O)(=O)N2CCCCC2)c1	none
COc1nc(=O)n(C2C=CC(=O)O2)cc1F (centres undefined)	GAA850 FXN act 13.5 (no result: CCR6 antagonist, APJ ag, APJ antag) | GAA30 FXN cntr inactive | FXN GAA850 conf inactive
O=C1c2cccc3c(N4CCCCC4)ccc(c23)C(=O)N1CCO	GAA850 FXN act 8.3 | GAA30 FXN cntr 88 | FXN GAA850 conf 33
Cc1nn(-c2ccccc2Cl)c(Cl)c1/C=N/Nc1cccc(C(=O)O)c1	GAA850 FXN act 7.8 | GAA30 FXN cntr 119 | FXN GAA850 conf 41
CC(C)(C)c1ccc(C(=O)N2CCC2(C)C(=O)NS(=O)(=O)c2ccccc2Cl)cc1 (centres undefined)	none (no result: CCR6 antagonist, APJ ag, APJ antag)
